# According to ChEMBL document CHEMBL1221323, “Iodination of verapamil for a stronger induction of death, through GSH efflux, of cancer cells overexpressing MRP1” (Bioorg Med Chem, 2010):
# Columns and labels:
# BHK-21 [1] = assay: Cytotoxicity against hamster BHK21 cells after 96 hrs by MTT assay; format: functional, cell-based; conditions: Mesocricetus auratus, BHK-21, 96 h
# In short: (§1)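 Cells plated at 1.0 × 10⁴/well and grown 17 h, then exposed to compound diluted in complete medium (0.5% DMSO) for 96 h at 37 °C, 5% CO₂. MTT at 0.5 mg/mL added for 4 h, dye removed, formazan dissolved in isopropanol, absorbance read at 570 nm. IC50 taken from sigmoidal fits of triplicate dose–response curves.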
# [2] = biological target: T1, Multidrug resistance-associated protein 1 (Homo sapiens, UniProt P33527); assay: Inhibition of MRP1 expressed in hamster BHK21 cells assessed as reduction of GSH efflux at 5 uM after up to 120 mins; format: cell-based; conditions: bhk-21, 2 h
# T1 sequence (P33527 whole entry): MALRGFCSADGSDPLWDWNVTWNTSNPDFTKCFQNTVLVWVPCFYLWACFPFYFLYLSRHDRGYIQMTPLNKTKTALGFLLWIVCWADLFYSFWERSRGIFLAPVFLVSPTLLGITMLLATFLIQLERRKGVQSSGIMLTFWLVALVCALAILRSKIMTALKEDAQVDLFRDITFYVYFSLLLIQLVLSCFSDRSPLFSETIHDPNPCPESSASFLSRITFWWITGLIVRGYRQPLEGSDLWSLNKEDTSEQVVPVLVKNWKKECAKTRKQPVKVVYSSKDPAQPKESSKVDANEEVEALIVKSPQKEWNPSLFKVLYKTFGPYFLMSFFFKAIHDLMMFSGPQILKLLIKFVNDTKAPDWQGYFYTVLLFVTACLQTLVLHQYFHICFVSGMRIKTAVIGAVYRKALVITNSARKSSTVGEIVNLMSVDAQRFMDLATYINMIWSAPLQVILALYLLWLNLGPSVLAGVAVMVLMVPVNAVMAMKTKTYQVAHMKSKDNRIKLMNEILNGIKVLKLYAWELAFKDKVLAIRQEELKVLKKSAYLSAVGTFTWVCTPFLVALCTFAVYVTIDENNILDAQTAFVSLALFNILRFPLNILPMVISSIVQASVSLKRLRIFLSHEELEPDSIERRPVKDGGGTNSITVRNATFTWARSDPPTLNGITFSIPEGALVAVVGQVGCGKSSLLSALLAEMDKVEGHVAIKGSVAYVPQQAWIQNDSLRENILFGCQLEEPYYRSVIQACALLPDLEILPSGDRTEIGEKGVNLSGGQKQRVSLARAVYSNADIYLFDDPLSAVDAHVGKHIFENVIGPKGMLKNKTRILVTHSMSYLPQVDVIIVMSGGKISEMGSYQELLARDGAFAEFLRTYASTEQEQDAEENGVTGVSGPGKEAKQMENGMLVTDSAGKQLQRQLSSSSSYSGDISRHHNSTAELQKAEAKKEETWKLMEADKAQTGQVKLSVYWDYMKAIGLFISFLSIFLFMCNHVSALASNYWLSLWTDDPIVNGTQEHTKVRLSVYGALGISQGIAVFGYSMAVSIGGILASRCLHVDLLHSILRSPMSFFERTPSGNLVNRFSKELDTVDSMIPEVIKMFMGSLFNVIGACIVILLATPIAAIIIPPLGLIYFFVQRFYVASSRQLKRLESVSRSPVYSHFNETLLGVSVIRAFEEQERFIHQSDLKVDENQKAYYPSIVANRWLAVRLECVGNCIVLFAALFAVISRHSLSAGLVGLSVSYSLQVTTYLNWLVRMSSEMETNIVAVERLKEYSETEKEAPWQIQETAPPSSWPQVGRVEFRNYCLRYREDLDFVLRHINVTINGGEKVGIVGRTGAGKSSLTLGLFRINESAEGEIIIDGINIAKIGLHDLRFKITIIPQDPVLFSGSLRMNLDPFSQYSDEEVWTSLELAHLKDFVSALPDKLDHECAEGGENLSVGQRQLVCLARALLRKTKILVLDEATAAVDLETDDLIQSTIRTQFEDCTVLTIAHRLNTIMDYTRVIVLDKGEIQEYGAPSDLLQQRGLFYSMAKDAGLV
# In short: (§2)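 Cells from the MRP1-transfected BHK-21 line (kept under methotrexate) were seeded at 1.0 × 10⁵/well, grown 17 h, then given 5 µM compound (DMSO ≤0.5%) for 10–120 min. Cells were washed in cold PBS and lysed in 0.1% Triton X-100. Total glutathione was measured by DTNB/NADPH/GSH reductase recycling (A412 kinetic, 2 min) and normalized to Bradford protein. Residual GSH is expressed as % of untreated cells; time to 50% loss is reported; triplicates.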
# BHK-21 [3] = assay: Cytotoxicity against hamster BHK21 cells expressing MRP1 after 96 hrs by MTT assay; format: functional, cell-based; conditions: Mesocricetus auratus, BHK-21, 96 h; in short: as §1
# [4] = biological target: T1, Multidrug resistance-associated protein 1; assay: Inhibition of MRP1 expressed in hamster BHK21 cells assessed as reduction of GSH efflux at 5 uM after up to 50 to 60 mins; format: cell-based; conditions: bhk-21, 5 µM; in short: as §2
Compound,IC50 (BHK-21 [1]),inhibition (INH) [2],IC50 (BHK-21 [3]),inhibition (INH) [4]
COc1ccc(CCN(C)CCCC(C#N)(c2ccc(OC)c(OC)c2)C(C)C)cc1 (configuration not stated),33.6 µM,Not Active,17.2 µM,–
COc1ccc(CCN(C)CCCC(C#N)(c2ccc(OC)c(OC)c2)C(C)C)cc1I (configuration not stated),13 µM,Not Active,4.7 µM,–
COc1ccc(C(C#N)(CCCNCCc2cc(I)c(O)c(I)c2)C(C)C)cc1OC (configuration not stated),13.8 µM,–,1.96 µM,–
COc1ccc(C(C#N)(CCCNCCc2ccc(O)c(I)c2)C(C)C)cc1OC (configuration not stated),14.2 µM,–,0.78 µM,–
COc1ccc(CCN(C)CCCC(C#N)(c2ccc(OC)c(OC)c2)C(C)C)cc1OC (configuration not stated) [VERAPAMIL],≥ 100 µM,–,10.6 µM,–
COc1ccc(C(C#N)(CCCN(C)Cc2ccc(O)cc2)C(C)C)cc1OC (configuration not stated),28.5 µM,–,6.6 µM,Not Active
COc1ccc(C(C#N)(CCCN(C)CCCc2ccc(O)cc2)C(C)C)cc1OC (configuration not stated),≥ 100 µM,–,20.9 µM,Not Active
COc1ccc(C(C#N)(CCCN(C)CCc2cc(I)c(OC)c(I)c2)C(C)C)cc1OC (configuration not stated),8.9 µM,Not Active,1.7 µM,–
COc1ccc(C(C#N)(CCCNCCc2ccc(O)cc2)C(C)C)cc1OC (configuration not stated),≥ 100 µM,–,38.1 µM,–
COc1ccc(C(C#N)(CCCN(C)CCc2cc(I)c(O)c(I)c2)C(C)C)cc1OC (configuration not stated),54.7 µM,–,1.1 µM,–
COc1ccc(C(C#N)(CCCN(C)CCc2ccc(O)cc2)C(C)C)cc1OC (configuration not stated),55.9 µM,–,11.7 µM,–
COc1ccc(C(C#N)(CCCN(C)Cc2ccc(O)c(I)c2)C(C)C)cc1OC (configuration not stated),14.1 µM,–,13 µM,–
COc1ccc(C(C#N)(CCCN(C)CCc2ccc(O)c(I)c2)C(C)C)cc1OC (configuration not stated),32.8 µM,–,8.6 µM,–
COc1ccc(C(C#N)(CCCN(C)CCCc2cc(I)c(O)c(I)c2)C(C)C)cc1OC (configuration not stated),33.1 µM,–,6 µM,–
COc1ccc(C(C#N)(CCCN(C)CCCc2ccc(O)c(I)c2)C(C)C)cc1OC (configuration not stated),9.4 µM,–,9.3 µM,–
COc1ccc(C(C#N)(CCCN(C)Cc2cc(I)c(O)c(I)c2)C(C)C)cc1OC (configuration not stated),27.4 µM,–,6.6 µM,–
